Measured values as given in ChEMBL document CHEMBL4312042, “In Silico Discovery of JMJD6 Inhibitors for Cancer Treatment” (ACS Med Chem Lett, 2019).
Values belong to the compound of their own block, whether it stands above or below them. Calls of active or inactive are those of the source. The rule behind the calls is not given here.

How the values were obtained:
[1] = target: T1, Bifunctional arginine demethylase and lysyl-hydroxylase JMJD6 (Homo sapiens, UniProt Q6NYC1); assay: Inhibition of His-tagged JMJD6 (unknown origin) expressed in Escherichia coli BL21 (DE3) assessed as increase in H4 arginine 3 symmetrical dimethylation (H4R3me2s) content at 10 uM using core histone as substrate preincubated with enzyme for 10 mins followed by incubation with substrate for 1 hr by immunoblotting analysis
Outline: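 Purified bacterially expressed JMJD6 incubated with core histones, with or without compound at 10 μM; product analysed by immunoblot for H4R3me2s with total histone H4 probed alongside.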

[2] = target: T2, Lysine-specific demethylase 4C (Homo sapiens) (UniProt Q9H3R0); assay: (§1) Inhibition of Flag-tagged KDM4C (unknown origin) expressed in Escherichia coli BL21 (DE3) assessed as formaldehyde release using core histone as substrate preincubated with enzyme for 10 mins followed by incubation with substrate for 1 hr measured following 2 hrs incubation with ammonium acetate/acetoacetanilide by fluorescence based analysis
T2 sequence (whole entry): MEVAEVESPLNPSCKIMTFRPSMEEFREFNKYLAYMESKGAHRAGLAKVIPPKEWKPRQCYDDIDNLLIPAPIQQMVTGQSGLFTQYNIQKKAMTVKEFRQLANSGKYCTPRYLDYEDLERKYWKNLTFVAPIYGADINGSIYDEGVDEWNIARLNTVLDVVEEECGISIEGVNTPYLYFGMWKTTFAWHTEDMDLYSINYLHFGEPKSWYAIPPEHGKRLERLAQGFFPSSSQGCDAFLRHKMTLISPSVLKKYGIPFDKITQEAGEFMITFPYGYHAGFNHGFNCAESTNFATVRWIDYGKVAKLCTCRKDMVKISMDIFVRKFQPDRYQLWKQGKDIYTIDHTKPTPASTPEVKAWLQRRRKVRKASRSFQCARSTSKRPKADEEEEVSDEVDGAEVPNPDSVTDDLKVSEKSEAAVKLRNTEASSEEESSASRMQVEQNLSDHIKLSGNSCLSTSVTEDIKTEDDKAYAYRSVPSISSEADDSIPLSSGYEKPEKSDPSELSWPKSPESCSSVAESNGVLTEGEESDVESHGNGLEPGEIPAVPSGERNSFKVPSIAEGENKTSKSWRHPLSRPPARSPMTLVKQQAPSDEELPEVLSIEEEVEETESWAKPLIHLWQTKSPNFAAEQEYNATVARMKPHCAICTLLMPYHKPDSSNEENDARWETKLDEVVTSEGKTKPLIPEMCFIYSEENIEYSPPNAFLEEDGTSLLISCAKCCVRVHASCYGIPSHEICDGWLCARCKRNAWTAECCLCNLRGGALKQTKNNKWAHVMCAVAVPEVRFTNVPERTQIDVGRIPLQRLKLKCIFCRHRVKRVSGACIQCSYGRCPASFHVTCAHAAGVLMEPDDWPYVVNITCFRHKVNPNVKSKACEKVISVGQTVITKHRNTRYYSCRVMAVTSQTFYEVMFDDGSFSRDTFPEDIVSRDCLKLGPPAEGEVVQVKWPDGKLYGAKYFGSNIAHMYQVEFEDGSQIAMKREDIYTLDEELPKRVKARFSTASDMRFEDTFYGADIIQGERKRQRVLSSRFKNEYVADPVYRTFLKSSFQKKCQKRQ

[3] = target: Lysine-specific demethylase 5C (Homo sapiens) (UniProt P41229); assay: as §1, with “KDM5C” for “KDM4C”
Sequence of Lysine-specific demethylase 5C (Homo sapiens) (P41229 whole entry): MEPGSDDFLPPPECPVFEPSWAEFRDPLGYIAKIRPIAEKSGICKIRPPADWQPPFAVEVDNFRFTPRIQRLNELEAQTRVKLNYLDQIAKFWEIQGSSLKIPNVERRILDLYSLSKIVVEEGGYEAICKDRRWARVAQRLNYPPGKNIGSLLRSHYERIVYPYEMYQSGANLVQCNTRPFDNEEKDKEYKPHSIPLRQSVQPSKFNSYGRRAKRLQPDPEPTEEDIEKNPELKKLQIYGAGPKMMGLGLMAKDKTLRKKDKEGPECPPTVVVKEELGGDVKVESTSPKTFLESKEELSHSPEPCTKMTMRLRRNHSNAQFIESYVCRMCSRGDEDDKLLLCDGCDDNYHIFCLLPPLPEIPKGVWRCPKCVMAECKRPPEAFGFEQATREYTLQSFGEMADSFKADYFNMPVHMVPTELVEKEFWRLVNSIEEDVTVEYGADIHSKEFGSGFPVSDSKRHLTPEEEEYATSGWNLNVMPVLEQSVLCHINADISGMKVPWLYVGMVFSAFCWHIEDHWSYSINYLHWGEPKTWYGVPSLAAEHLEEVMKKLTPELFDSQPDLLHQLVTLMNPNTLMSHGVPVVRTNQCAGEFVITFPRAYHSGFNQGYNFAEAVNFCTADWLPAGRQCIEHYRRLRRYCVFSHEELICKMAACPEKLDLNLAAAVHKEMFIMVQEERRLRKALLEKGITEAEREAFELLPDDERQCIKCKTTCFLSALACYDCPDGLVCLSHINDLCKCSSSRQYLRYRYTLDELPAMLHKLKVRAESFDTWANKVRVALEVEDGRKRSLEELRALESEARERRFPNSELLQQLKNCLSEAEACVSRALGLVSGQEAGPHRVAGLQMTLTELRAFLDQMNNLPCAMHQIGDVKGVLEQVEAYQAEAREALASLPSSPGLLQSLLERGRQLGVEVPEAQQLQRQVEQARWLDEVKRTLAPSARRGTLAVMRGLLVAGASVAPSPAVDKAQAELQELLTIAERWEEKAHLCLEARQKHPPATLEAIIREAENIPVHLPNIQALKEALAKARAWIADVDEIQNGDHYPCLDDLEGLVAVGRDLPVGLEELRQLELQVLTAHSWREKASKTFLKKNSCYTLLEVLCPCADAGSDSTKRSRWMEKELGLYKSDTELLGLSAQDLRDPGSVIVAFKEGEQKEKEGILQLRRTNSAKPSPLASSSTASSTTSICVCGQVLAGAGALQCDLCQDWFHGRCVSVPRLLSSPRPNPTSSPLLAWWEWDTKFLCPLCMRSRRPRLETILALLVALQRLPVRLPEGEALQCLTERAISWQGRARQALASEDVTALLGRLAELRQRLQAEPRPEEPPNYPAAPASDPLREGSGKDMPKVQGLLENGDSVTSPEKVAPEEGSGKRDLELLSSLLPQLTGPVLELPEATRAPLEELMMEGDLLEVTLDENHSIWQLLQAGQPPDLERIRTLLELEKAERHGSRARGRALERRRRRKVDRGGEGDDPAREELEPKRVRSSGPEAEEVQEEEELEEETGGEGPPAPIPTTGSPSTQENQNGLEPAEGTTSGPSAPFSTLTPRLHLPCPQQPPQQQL

[4] = target: T1, Bifunctional arginine demethylase and lysyl-hydroxylase JMJD6; assay: Inhibition of JMJD6 in human HeLa cells assessed as increase in HSP70R469me1 level at 10 uM incubated for 6 hrs by immunoblotting analysis; assay type: cell-based
Outline: (§2)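 HeLa cells treated with or without compound at 10 μM for 6 h; lysates immunoblotted for H4R3me2s and HSP70R469me1.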

L02 = assay: Cytotoxicity in human LO2 cells assessed as reduction in cell proliferation incubated for 72 hrs by CellTiter 96 AQueous one solution cell proliferation assay; assay type: cell-based; conditions: l02, 72 h
[5] = target: Histone lysine demethylase PHF8 (Homo sapiens) (UniProt Q9UPP1); assay: as §1, with “PHF8” for “KDM4C”
Sequence of Histone lysine demethylase PHF8 (Homo sapiens) (Q9UPP1 whole entry): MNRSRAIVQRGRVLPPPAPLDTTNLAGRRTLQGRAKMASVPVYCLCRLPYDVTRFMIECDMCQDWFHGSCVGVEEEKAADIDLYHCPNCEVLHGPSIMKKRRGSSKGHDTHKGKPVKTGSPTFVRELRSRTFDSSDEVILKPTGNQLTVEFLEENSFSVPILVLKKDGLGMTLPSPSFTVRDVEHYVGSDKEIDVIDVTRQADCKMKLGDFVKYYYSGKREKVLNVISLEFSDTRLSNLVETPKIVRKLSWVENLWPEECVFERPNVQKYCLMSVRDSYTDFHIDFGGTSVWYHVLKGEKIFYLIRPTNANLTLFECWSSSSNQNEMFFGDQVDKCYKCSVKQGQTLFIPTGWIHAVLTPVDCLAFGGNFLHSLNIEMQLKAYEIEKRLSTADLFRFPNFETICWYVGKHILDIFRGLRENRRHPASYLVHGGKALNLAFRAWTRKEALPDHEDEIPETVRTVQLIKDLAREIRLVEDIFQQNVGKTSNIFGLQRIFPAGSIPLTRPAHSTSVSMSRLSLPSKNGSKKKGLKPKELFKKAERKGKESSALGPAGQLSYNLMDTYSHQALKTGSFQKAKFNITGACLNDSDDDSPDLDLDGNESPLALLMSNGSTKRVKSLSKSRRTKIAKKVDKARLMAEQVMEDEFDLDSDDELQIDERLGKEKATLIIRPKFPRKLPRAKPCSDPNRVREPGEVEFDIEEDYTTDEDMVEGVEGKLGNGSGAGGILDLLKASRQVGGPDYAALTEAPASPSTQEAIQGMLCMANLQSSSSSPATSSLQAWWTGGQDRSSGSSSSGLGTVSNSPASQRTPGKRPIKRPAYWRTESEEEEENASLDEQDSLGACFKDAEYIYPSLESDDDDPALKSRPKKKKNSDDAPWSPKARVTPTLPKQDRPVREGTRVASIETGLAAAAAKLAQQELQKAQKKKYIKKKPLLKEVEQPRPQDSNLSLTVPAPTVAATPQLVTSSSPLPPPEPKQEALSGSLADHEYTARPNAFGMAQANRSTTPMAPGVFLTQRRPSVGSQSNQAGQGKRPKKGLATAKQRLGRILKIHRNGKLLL

[6] = target: T3, Lysine-specific demethylase 3A (Homo sapiens) (UniProt Q9Y4C1); assay: as §1, with “KDM3A” for “KDM4C”
T3 sequence (whole entry): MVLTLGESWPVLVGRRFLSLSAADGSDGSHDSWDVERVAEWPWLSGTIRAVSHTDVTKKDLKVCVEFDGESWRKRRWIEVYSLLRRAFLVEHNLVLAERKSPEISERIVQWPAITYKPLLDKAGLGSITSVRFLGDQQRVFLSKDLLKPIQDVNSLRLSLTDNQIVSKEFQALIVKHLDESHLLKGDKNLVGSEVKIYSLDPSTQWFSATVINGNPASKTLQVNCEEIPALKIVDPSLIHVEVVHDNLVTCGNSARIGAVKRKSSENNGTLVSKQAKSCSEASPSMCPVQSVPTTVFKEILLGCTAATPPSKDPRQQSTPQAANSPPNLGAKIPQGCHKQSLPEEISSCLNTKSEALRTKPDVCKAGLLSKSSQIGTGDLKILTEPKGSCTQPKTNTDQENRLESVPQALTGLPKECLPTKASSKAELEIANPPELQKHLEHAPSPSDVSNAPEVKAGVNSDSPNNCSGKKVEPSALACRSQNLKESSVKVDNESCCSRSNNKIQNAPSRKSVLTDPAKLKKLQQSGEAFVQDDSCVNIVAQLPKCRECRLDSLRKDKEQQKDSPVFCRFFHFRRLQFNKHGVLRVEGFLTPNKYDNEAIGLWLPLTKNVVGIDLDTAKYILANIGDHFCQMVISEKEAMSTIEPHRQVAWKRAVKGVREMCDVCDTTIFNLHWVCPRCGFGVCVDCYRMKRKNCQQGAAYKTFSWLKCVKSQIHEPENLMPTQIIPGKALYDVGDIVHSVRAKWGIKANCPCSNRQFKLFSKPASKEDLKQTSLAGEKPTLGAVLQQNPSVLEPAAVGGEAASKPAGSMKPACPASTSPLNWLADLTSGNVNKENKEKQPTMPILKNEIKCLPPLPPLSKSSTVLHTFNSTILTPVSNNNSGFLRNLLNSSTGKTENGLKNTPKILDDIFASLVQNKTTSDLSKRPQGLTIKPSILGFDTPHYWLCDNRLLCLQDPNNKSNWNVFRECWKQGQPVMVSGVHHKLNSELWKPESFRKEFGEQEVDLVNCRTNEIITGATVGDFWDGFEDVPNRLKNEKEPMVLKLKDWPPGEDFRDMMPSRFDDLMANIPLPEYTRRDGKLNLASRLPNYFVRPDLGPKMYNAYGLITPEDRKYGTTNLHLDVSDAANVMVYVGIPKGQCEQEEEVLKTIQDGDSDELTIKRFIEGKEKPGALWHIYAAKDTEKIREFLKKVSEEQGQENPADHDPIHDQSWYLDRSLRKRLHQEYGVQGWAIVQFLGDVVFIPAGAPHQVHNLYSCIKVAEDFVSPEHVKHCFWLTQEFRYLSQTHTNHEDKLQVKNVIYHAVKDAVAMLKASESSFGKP

[7] = target: T1, Bifunctional arginine demethylase and lysyl-hydroxylase JMJD6; assay: Binding affinity to immobilized His-tagged JMJD6 (unknown origin) expressed in Escherichia coli BL21 (DE3) by biacore-binding assay
[8] = target: T1, Bifunctional arginine demethylase and lysyl-hydroxylase JMJD6; assay: Inhibition of JMJD6 in human HeLa cells assessed as H4R3me2S level at 10 uM incubated for 6 hrs by immunoblotting analysis; assay type: cell-based; outline: as §2
[9] = target: T1, Bifunctional arginine demethylase and lysyl-hydroxylase JMJD6; assay: Inhibition of His-tagged JMJD6 (unknown origin) expressed in Escherichia coli BL21 (DE3) assessed as decrease in demethylase activity by measuring release of formaldehyde using core histone as substrate preincubated with enzyme for 10 mins followed by incubation with substrate for 1 hr measured following 2 hrs incubation with ammonium acetate/acetoacetanilide by fluorescence based analysis
Outline: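 Bacterially expressed, purified JMJD6 mixed with core histones, with or without inhibitor across a concentration series; demethylation read as formaldehyde release; IC50 derived from the series; experiment run three times.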

SMILES: COCCN1CCOc2nc3c(C)cccc3cc2C1
inhibition [1]: Active

SMILES: Cc1ccc2oc(=O)c(-c3nc4cnccc4[nH]3)cc2c1
inhibition [1]: Active
inhibition [2]: inactive
inhibition [3]: inactive
inhibition [4]: Active
Activity (L02): Non-Toxic
inhibition [5]: inactive
inhibition [6]: inactive
Activity [7]: Active
inhibition [8]: inactive
IC50 [9]: 220 nM

Now from value to compound:

inhibition [1]: Active
SMILES: COCCn1cc(OC(C)=O)c2c1nc(C)n1c3ccccc3nc21

inhibition [1]: Active
SMILES: COc1ccc2oc(=O)c(-c3csc(C)n3)cc2c1

inhibition [1]: Active
SMILES: CCOC(=O)c1csc(NC(=O)c2cc(C)on2)n1
